D1 allo mod = allosteric modulators of human D1 dopamine receptor | P21728 | HEK293 D1, CRE-luciferase, dopamine EC30 potentiation; actives deviate in either direction | B-score at 10 µM | hit rate 5.9% among 58,000 | AID 641;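 active = luminescence count or its row- and column-corrected plate score outside the 99.7% band of the plate's sample wells, on either side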
HEK293 NFkB inh = inhibitors of the PMA/ionomycin-induced NF-kB reporter in HEK293 cells | HEK-293 NF-kB luciferase reporter, luminescence | inhibition, % at 3 µM | hit rate 0.21% among 62,000 | AID 465;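 active = inhibition above the mean of all tested compounds plus 3 SD, cut at about 40% in these data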;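 note: 0% = stimulated DMSO wells and 100% = 10 µM reference inhibitor 5653914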
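Reagent: PMA plus ionomycin mix as NF-kB-activating stimulus. Assay system: NF-kB luciferase reporter HEK-293 cells. Technique: luminescence from luciferase substrate reagent. Incubation: 1 h compound pre-incubation, 16 h PMA/ionomycin at 37 °C. Benchmarks: DMSO only as uninhibited control, 10 µM reference inhibitor as full inhibition. Repeats: tested once.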
Jurkat viability = reduces viability or proliferation of Jurkat cells. Jurkat E6.1 viability, ATP luminescence, 48 h. hit rate 1.2% among 56,000. inhibition, % at 4 µM. AID 463;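 active = inhibition above the mean inhibition of all tested compounds plus 3 SD, cut at about 28% in these data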
hDAT+cocaine = changed human dopamine transporter uptake under cocaine IC80. Q01959. LLC-PK1 hDAT cells, [14C]-dopamine uptake with cocaine IC80; actives deviate in either direction. hit rate 1.3% among 110,000. B-score at 10 µM;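 active = Z score or B-score, a plate-position-corrected score, falls beyond the plate's 99.7% confidence bounds, in either direction; inactive = both scores lie inside the 99.7% bounds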;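 note: scored against the spread of the other compound wells on the same plate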
M1 antagonist = antagonists of rat M1 muscarinic receptor; hit rate 3.4% among 64,000; B-score at 10 µM; P08482; CHO-M1 cells, Fluo-4 calcium, ACh EC80 antagonist mode; active compounds read low;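 active = calcium fluorescence response, raw or row-and-column corrected B-score, differing from the plate sample mean either way at a set confidence level, mostly lower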
M1 agonist = agonists of M1 muscarinic receptor; CHO-M1 cells, Fluo-4 calcium fluorescence, agonist mode; active compounds read high; B-score at 10 µM; hit rate 3% among 64,000; AID 626;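 active = fluorescence rise, raw or as B-score row- and column-corrected plate score, outside the 99.7% band of its plate's samples, either direction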
M1 agonist conf = confirmation of rat M1 muscarinic receptor agonists; shares compounds with M1 agonist; CHO-M1 cells, Fluo-4 calcium fluorescence, agonist mode; actives lie on both sides; fluorescence change (max-min) at 10 µM; hit rate 19% among 1,700; AID 1488;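 active = fluorescence change differs from the solvent-only DMSO control mean at a set confidence level in both duplicate runs; inconclusive = differs from solvent-only control mean in just one of two runs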;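 note: an EC20 dose of acetylcholine follows compound addition during the same imaging run; raw fluorescence intensity difference in instrument units with no normalization to controls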
M4 ag counter = activates rat M4 receptor in counter-screen for M1 agonists | fluorescence change (max-min) at 10 µM | hit rate 9% among 1,700 | CHO M4/Gqi5 cells, Fluo-4 calcium fluorescence, agonist mode; actives lie on both sides | shares compounds with M1 agonist;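 active = fluorescence change differing from the plate's solvent-only control wells at 99.7% confidence in both duplicates, whether higher or lower; inconclusive = differs from solvent controls in only one of two duplicates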
Target sequence (P08485 whole entry, looked up): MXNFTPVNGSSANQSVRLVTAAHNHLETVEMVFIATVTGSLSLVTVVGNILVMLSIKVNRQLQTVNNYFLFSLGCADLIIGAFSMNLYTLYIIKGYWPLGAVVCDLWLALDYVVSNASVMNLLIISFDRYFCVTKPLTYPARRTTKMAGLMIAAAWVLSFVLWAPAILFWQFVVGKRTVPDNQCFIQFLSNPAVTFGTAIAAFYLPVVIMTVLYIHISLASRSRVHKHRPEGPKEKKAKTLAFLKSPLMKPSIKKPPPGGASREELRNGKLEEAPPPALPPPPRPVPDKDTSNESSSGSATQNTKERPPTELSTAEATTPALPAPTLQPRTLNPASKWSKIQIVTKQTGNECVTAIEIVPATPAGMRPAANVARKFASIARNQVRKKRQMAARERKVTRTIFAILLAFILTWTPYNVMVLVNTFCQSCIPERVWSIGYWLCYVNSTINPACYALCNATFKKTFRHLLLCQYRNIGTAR
Starred values were filed as active, the others as inactive; ? = inconclusive; nt = no result shown; ! = not active in a repeat. Only some compounds are listed: those with a hit (about 7.6% of all), similar ones and a draw of the others.

SMILES	D1 allo mod	HEK293 NFkB inh	Jurkat viability	hDAT+cocaine	M1 antagonist	M1 agonist	M1 agonist conf	M4 ag counter
O=S(=O)(c1ccc(Cl)cc1)N1CCN(c2ccc(N3CCOCC3)nn2)CC1	-0.041	8	0	-1	-0.043	-0.25	nt	nt
O=C(NC1CCCC1)c1cnn2c(C(F)(F)F)cc(-c3ccc4c(c3)OCO4)nc12	-0.4	13	1	-0.14	-0.86	14*	23	8.7
COc1ccc(N(CC(=O)NC2CCCC2)C(=O)Cn2nnc(-c3ccc(C)cc3)n2)cc1OC	nt	18	-2	0.25	0.022	13*	?	-59
Cc1ccc2cc(C#N)c(N3CCCN(C(=O)C4CCCO4)CC3)nc2c1C (stereo not drawn)	-2.3	4	nt	0.18	-0.96	4.1*	-12	-29
O=C(CCCn1c(=O)[nH]c2ccccc2c1=O)N1CCN(c2ccccn2)CC1	-0.76	13	5	nt	0.83	-0.29	nt	nt
c1ccc2[nH]c(-c3ccnc4ccccc34)nc2c1	-2.1	-7	-2	0.5	-0.99	2.4*	-11	-34
NC(=O)CSc1nnc(-c2ccc(S(=O)(=O)N3CCCC3)cc2)n1Cc1ccco1	0.65	15	0	0.091	0.28	0.4	nt	nt
CCOC(=O)c1coc(CNC(=O)c2c(C)oc3c2CCCC3)c1	2.7	11	-2	-0.28	0.27	15*	?	-49
CN(C)CCOCCSc1ccc(Cl)cc1	nt	nt	nt	-0.14	nt	nt	nt	nt
C=CCn1c(=O)c2ccccc2n2c(SCc3nc(N)nc(Nc4ccccc4C)n3)nnc12	-0.59	15	2	2	-0.96	4*	?	-49
CCOC(=O)N1CCN(CC(O)COCc2ccccc2)CC1 (stereo not drawn)	nt	nt	nt	-0.59	nt	nt	nt	nt
O=C(O)c1ccc(CSc2nc(-c3ccc(Cl)cc3)cc(C(F)(F)F)n2)cc1	nt	nt	nt	1.8	nt	nt	nt	nt
C=CCc1c(C)nc(SC)nc1Nc1ccccc1	nt	nt	nt	0.81	nt	nt	nt	nt
COc1ccc(CCNC(=O)c2ccc3nc(-c4ccco4)c(-c4ccco4)nc3c2)cc1OC	-1.5	16	8	0.022	-1	8.5*	-1.9	-19
O=C(Nc1ccccc1N1CCN(C(=O)c2ccc(Cl)cc2)CC1)c1cc2ccccc2o1	0.4	14	-2	0.069	2.8*	4.6*	-20	?
CCn1c(SCC(=O)Nc2ccccc2)nnc1-c1ccc(S(=O)(=O)N2CCOCC2)cc1	-0.5	13	-2	1.7	-0.37	-0.42	nt	nt
C/C(O)=c1/ccc2cccc3nc(C)nc1c23	nt	10	-3	-0.76	-0.86	114*	896*	814*
C=CCOC(=O)c1[nH]c2c(c1C)C(=O)CC(c1cc(OC)c(OC)c(OC)c1)C2 (stereo not drawn)	-3.2*	17	43*	-0.36	0.16	3.3*	-12	-33
O=C(Cc1nc2ccccc2s1)c1ccc(O)cc1O	-2.9	-6	6	0.005	0.24	-1.8*	4.5	4.1
Nc1cccc2c1C(=O)N(C(=O)c1ccc(S(=O)(=O)N3CCCCCC3)cc1)C2=O	-0.24	25	nt	0.061	-0.035	7.5*	23	-23
CCOC(=O)C1CCN(c2nc3ccccc3nc2C(C#N)C(=O)OC(C)COC)CC1 (stereo not drawn)	nt	nt	nt	0.33	-0.091	6.2*	?	-52
O=c1c2ccccc2nc(SCc2nnc(-c3ccccc3)o2)n1-c1ccc(F)cc1F	-0.32	15	0	-0.3	1	-0.06	nt	nt
O=C(Nc1ccc(S(=O)(=O)N2CCOCC2)cc1)C1COc2ccccc2O1 (stereo not drawn)	0.19	15	nt	0.91	-0.85	8.7*	?	-66*
O=C(c1cc2nc(-c3ccco3)cc(C(F)(F)F)n2n1)N1CCN(c2ccccn2)CC1	1.9	6	3	-0.32	-0.93	2.5*	?	-49
C=CCn1c(=O)/c(=C/c2cc(OC)c(OC)c(OC)c2)s/c1=C(/C#N)c1nc2ccccc2n1C	-0.078	8	nt	0.37	-0.84	77*	?	118
SMILES	D1 allo mod	HEK293 NFkB inh	Jurkat viability	hDAT+cocaine	M1 antagonist	M1 agonist	M1 agonist conf	M4 ag counter
CC(C)CC1(C(=O)O)NC(c2ccccc2O)C2C(=O)N(C(C)C)C(=O)C21 (stereo not drawn)	nt	-4	0	0.59	0.48	0.62	nt	nt
CCc1c(C)nc(Nc2nc(C)c3cc(OC)ccc3n2)[nH]c1=O	-1.6	12	-1	0.29	-0.38	4.1*	-22	-20
C=CCOC(=O)C1=C(C)OC(N)=C(C#N)C1c1ccoc1 (stereo not drawn)	nt	nt	nt	-0.065	0.74	21*	12	0.98
O=C(Nc1ccc(S(=O)(=O)N2CCCCC2)cc1)c1ccncc1	-1.1	19	14	0.046	-0.55	-2.9*	-22*	-72*
CC(C)CC(C(=O)Nc1oc(-c2ccco2)c(-c2ccco2)c1C#N)N1C(=O)c2ccccc2C1=O (stereo not drawn)	nt	6	-4	-0.31	-1.9*	13*	-5.6	-33
COC(=O)c1ccccc1NC(=O)C1CC(=O)N(c2ccccc2)C1 (stereo not drawn)	0.22	10	0	0.4	0.3	0.062	nt	nt
CCCCSc1nc2c(cnn2-c2ccc(C)c(C)c2)c(=O)[nH]1	2.1	3	9	-0.78	0.26	0.64	nt	nt
C=CCn1c(SCC(=O)c2cccs2)nc2sc(C)c(C)c2c1=O	nt	nt	nt	-0.84	nt	nt	nt	nt
CC(C)CNc1cc(N2CCCC2)ccc1[N+](=O)[O-]	nt	nt	nt	-0.0073	nt	nt	nt	nt
CCOC(=O)N1CCC(N2C(=O)c3ccccc3C2Nc2ccc3c(C)cc(=O)oc3c2)CC1 (stereo not drawn)	0.91	-8	6	0.54	-0.65	-0.9	nt	nt
CCCCNc1oc(-c2cccs2)nc1S(=O)(=O)c1ccccc1	nt	nt	nt	1.5	nt	nt	nt	nt
CC(C)C(=O)Nc1ccc(N2CCN(S(C)(=O)=O)CC2)cc1	0.37	11	-6	-0.58	1	-0.17	nt	nt
CCNC(=O)Cc1ccc(NS(=O)(=O)c2ccc(F)cc2)cc1	-0.048	18	nt	-0.16	0.15	-0.29	nt	nt
COc1cc2c(C#N)c(N3CCN(c4ccccc4OC)CC3)nc(N)c2c(N)n1	-0.29	15	nt	2	-0.1	3.4*	-27*	-45
CCOC(=O)N1CCN(CC(O)COC2CC(C)CC(C)(C)C2)CC1 (stereo not drawn)	1.3	5	0	0.017	-1.3	-1.2	nt	nt
CCOC(=O)c1cccc(NC(=O)CSc2nc3cccnc3n2C)c1	2.6	25	27	-0.048	-1.1	3.3*	0.89	-26
O=C(c1ccc2nc3ccc(Cl)cc3c(=O)n2c1)N1CCOCC1	nt	nt	nt	0.44	nt	nt	nt	nt
COc1ccc(C2C(C(=O)N3CCC(C)CC3)c3ccccc3C(=O)N2C)cc1 (stereo not drawn)	0.082	20	nt	-1.2	-0.6	0.23	nt	nt
COc1ccc(F)cc1CN1CCN(c2cc(C)nc3c4c(C)cc(C)nc4nn23)CC1	-0.1	0	10	2.3	-0.92	3.5*	?	-38

Screening results from PubChem BioAssay.
